# Rows were chosen to be rich in hits. Some 0.77% of all compounds tested hit in one or more screens of this group.
# hIAP inh: human IAP inhibitors, primary screen, biochemical, luminescence, uHTS; AID 2544, 2010; inhibition, % at 10 µM; purified IAP, CDP-Star luminescence, 30 min; actives 0.12% (n = 330,000);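 active = inhibition reaching a set limit with compound at 10 µM in the primary screen, cut at about 35% in these data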;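 also: plate controls were DMSO wells with enzyme for no effect and no-enzyme buffer wells for full effect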
# Target sequence (P09923 whole entry, looked up): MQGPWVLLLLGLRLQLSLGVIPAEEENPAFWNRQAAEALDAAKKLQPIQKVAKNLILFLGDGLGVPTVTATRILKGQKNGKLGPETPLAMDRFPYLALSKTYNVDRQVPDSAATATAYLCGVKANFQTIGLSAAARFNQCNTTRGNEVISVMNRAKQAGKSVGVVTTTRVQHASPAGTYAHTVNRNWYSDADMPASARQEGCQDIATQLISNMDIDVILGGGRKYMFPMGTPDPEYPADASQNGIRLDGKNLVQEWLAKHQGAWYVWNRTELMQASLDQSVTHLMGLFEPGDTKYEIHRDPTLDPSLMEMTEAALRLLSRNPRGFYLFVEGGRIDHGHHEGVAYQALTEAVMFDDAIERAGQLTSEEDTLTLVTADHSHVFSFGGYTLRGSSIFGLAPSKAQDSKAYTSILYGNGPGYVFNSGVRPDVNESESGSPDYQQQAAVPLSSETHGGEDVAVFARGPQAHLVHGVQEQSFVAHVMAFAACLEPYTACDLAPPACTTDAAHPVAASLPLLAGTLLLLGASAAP
# mIAP block: inhibitors of mouse IAP, primary screen, biochemical, luminescence, uHTS; intestinal alkaline phosphatase [Mus musculus]; purified mouse IAP, CDP-Star luminescence, 30 min; inhibition, % at 10 µM; actives 0.2% (n = 330,000); AID 2806, 2010;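 active = inhibition of at least 40% at 10 µM in the primary screen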;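 also: plate controls were DMSO with enzyme for no effect and no enzyme wells for full effect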
# bIAP inhibitor: bovine intestinal alkaline phosphatase inhibitors, primary screen, selectivity assay for TNAP inhibitor project, biochemical, bovine IAP, CDP-star luminescence; alkaline phosphatase, intestinal [Bos taurus]; purified bovine IAP, 30 min; inhibition, % at 20 µM; 190,000 tested, under 10 active;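 active = over 50% inhibition of intestinal alkaline phosphatase at 20 µM in the single-dose screen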
#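 System: Purified bovine intestinal alkaline phosphatase (IAP) enzyme | Input: IAP diluted 1/65,000,000 in the well | Also added: CDP-star chemiluminescent phosphatase substrate, 30 µM final | Dosing: 20 µM single dose | Times: Enzyme reaction for 30 min at room temperature | Detection: Luminescence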
# bIAP act: bovine intestinal alkaline phosphatase activators, primary screen, biochemical, bovine IAP, CDP-star luminescence; activation factor at 20 µM; purified bovine IAP, 30 min; stronger effect = higher value; fold of DMSO-control signal, blank-subtracted; AID 1016, 2008; alkaline phosphatase, intestinal [Bos taurus]; actives 0.17% (n = 200,000);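 active = activation factor of 2 or more at 20 µM, a signal rise over negative controls twice the positive control's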
# hIAP activ: human IAP activators, primary screen, biochemical, luminescence, uHTS | Intestinal-type alkaline phosphatase (Homo sapiens), P09923 | purified human IAP, CDP-Star luminescence, 30 min; stronger effect = higher value; 1 = vehicle-only enzyme, 0 = enzyme-free background | activation factor at 10 µM | actives 0.16% (n = 330,000) | AID 2524, 2010;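 active = activation factor of the enzyme at least 2-fold when tested at 20 µM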
# mIAP activ: activators of mouse IAP, primary screen, biochemical, luminescence, uHTS; intestinal alkaline phosphatase [Mus musculus]; muIAP, CDP-Star luminescence, 30 min; stronger effect = higher value; 1 = vehicle-only enzyme signal, 0 = enzyme-free wells; activation factor at 10 µM; actives 0.24% (n = 330,000);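 active = activation factor of at least 2 at 20 µM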
#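 System: mouse IAP enzyme. Reagent: CDP-Star chemiluminescent phosphatase substrate. Benchmarks: DMSO wells, no-enzyme wells. Times: 30 min enzyme-substrate-compound incubation at room temperature. Detection: luminescence from enzymatic CDP-Star hydrolysis. Doses: test compounds delivered from DMSO solution.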
# mIAP inh conf: inhibitors of mouse IAP, confirmation, biochemical, luminescence, single concentration | inhibition, % at 10 µM | purified mouse IAP, CDP-Star luminescence, 30 min | actives 4.7% (n = 11,000) | AID 434971, 2010 | shares compounds with mIAP block;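 active = inhibition of at least 40% at 10 µM in either of the two replicates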;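 also: plate controls were DMSO wells with enzyme for no effect and buffer wells lacking enzyme for full effect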
# * = called active by the depositor; i = inactive; . = no result given.
SMILES,hIAP inh,mIAP block,bIAP inhibitor,bIAP act,hIAP activ,mIAP activ,mIAP inh conf
S=C(NCc1ccccc1)NC1CCSc2ccccc21 (stereo unspecified),-5.7,-341.5,.,.,1.06,4.42*,-151.4
O=C(CSc1nc2c(c(=O)n1-c1ccccc1)SCC2)N1CCN(c2ccccc2)CC1,7.8,-1.5,2.5,1,0.922,1.01,.
C[C@H](CO)N1C[C@H](C)[C@@H](CN(C)S(=O)(=O)c2ccccc2)Oc2ccc(NC(=O)C3CC3)cc2C1=O,-32.3,-2.9,.,.,1.32,1.03,.
Brc1ccc(CNc2cc3c(cc2Br)OCCO3)cc1,5.6,2.4,18.6,0.8,0.944,0.976,.
O=C(Nc1cccc(F)c1)c1ccc(S(=O)(=O)N2CCCCC2)cc1,7.9,10.7,.,.,0.921,0.893,.
NS(=O)(=O)c1ccc(CCNC(=O)c2ccc(Cl)c(S(=O)(=O)NCc3ccco3)c2)cc1,-0.9,11.0,.,.,1.01,0.89,.
Cc1ccc(NC(=S)NCc2ccccc2)cc1S(=O)(=O)N1CCCCC1,-58.3,-480.6,-38.0,1.4,1.58,5.81*,-186.7
O=C(O)/C=C\c1cc2c(cc1[N+](=O)[O-])OCO2,-15.9,41.5*,.,.,1.16,0.585,45.4*
Cc1nc2ccc(Br)cn2c1C(=O)N/N=C\c1ccccc1Cl,19.1,3.6,.,.,0.809,0.964,.
Cc1cc(NC(=O)Nc2cccc(Cl)c2)n(-c2ccccn2)n1,-16.6,-67.9,.,.,1.17,1.68,.
O=C1NC(SCCCF)=N/C1=C/c1ccc(-n2cncn2)cc1,-4.0,8.5,.,.,1.04,0.915,.
O=C(O)CC(C(=O)O)N1C(=O)/C(=C/c2ccc(-c3nc4ccccc4s3)o2)SC1=S (stereo unspecified),5.8,63.4*,40.3,0.6,0.942,0.366,61.7*
NS(=O)(=O)c1ccc(Nc2nc(-c3ccc(O)cc3O)cs2)cc1,-6.9,40.5*,-19.1,1.2,1.07,0.595,59.9*
CCC(C)NC(=O)C1CCN(C(=O)N(C)C)CC1 (stereo unspecified),0.2,9.6,12.3,0.9,0.998,0.904,.
CCOC(=O)c1cc(-c2ccccc2)nn1CC1CC(c2ccc(OC)cc2)=NO1 (stereo unspecified),-14.8,-3.2,.,.,1.15,1.03,.
CCc1ccc(NC(=O)CN(C)S(=O)(=O)c2ccc3[nH]c(=O)oc3c2)cc1,17.2,50.0*,.,.,0.828,0.5,60.8*
O=C(O)CC(C(=O)O)N1C(=O)/C(=C/C=C/c2ccco2)SC1=S (stereo unspecified),-2.4,74.1*,.,.,1.02,0.259,79.9*
S=C(NCCC(c1ccccc1)c1ccccc1)Nc1cccc(Cl)c1,-70.0,-305.1,-69.7,1.7,1.7,4.05*,-273.6
Cc1cc(NS(=O)(=O)c2ccc(Nc3nc(-c4sc(N)nc4C)cs3)cc2)no1,0.3,44.1*,-27.2,1.3,0.997,0.559,59.4*
COc1ccc(S(=O)(=O)/N=C2/NC(=O)/C(=C\c3ccco3)S2)cc1,1.9,58.4*,-40.7,1.4,0.981,0.416,64.3*
COc1ccccc1CNS(=O)(=O)c1ccc(-c2cnc(C3CC3)o2)cc1,-24.3,0.1,.,.,1.24,0.999,.
Cc1ccc(NC(=O)COC(=O)Cn2ccc(=O)[nH]c2=O)cc1C,-21.5,-7.3,.,.,1.22,1.07,.
Oc1ccc(/C=N/N=C/c2ccc(O)c(O)c2)cc1O,-0.3,59.7*,.,.,1,0.403,63.6*
Cc1cc(C)cc(NC(=O)Cn2c(-c3ccccc3Cl)nc3ccccc32)c1,-10.0,-178.7,-13.4,1.1,1.1,2.79*,-148.4
CCOC(=O)C1=C(N)n2c(s/c(=C/c3ccco3)c2=O)=C(C(=O)OC)C1c1ccco1 (stereo unspecified),.,.,29.0,0.7,.,.,.
SMILES,hIAP inh,mIAP block,bIAP inhibitor,bIAP act,hIAP activ,mIAP activ,mIAP inh conf
CN(C)c1ccc(NC(=O)CSc2nnc(-c3ccco3)c(-c3ccco3)n2)cc1,13.5,48.9*,.,.,0.865,0.511,60.2*
Cc1oc(-c2ccc(Cl)cc2)cc1-c1nn2c(-c3ccoc3C)nnc2s1,11.1,41.4*,0.7,1,0.889,0.586,49.1*
C[C@@H]1O[C@@H](OC2C(O)C(OCCc3ccc(O)c(O)c3)OC(CO)C2OC(=O)/C=C/c2ccc(O)c(O)c2)[C@H](O)[C@H](O)[C@H]1O (stereo partly specified),25.6,45.7*,.,.,0.744,0.543,41.5*
O=C(N/N=C/c1cc(Cl)cc([N+](=O)[O-])c1O)c1ccccc1NS(=O)(=O)c1cccs1,-22.0,41.4*,.,.,1.22,0.586,43.6*
CC(C(=O)N(C)C1CCS(=O)(=O)C1)N1C(=O)/C(=C/c2ccco2)SC1=S (stereo unspecified),-7.2,40.2*,.,.,1.07,0.598,49.7*
NS(=O)(=O)c1cccc(C(=O)NC2CCSc3ccccc32)c1 (stereo unspecified),4.9,-21.2,.,.,0.951,1.21,.
CSc1ccc(/C=N/Nc2nc(C)cc(=O)[nH]2)cc1,-3.6,0.3,-12.0,1.1,1.04,0.997,.
C[C@@H]1O[C@@H](O[C@H]2[C@H](O)[C@@H](O)[C@H](Oc3c(-c4ccc(O)cc4)oc4cc(O)cc(O)c4c3=O)O[C@@H]2CO)[C@H](O)[C@H](O)[C@H]1O,-3.8,-5.4,.,.,1.04,1.05,.
O=C(O)COc1ccccc1Cc1ccccc1,-11.3,3.1,3.5,1,1.11,0.969,.
FC(F)(F)c1cccc(CNC(=S)Nc2ccccc2)c1,-7.8,-33.7,26.5,0.7,1.08,1.34,.
COc1ccc(N=C2SC(C(N)=O)CC(=O)N2CCc2ccc(OC)c(OC)c2)cc1 (stereo unspecified),-17.6,44.4*,6.3,0.9,1.18,0.556,49.8*
O=C(O)CCCN1C(=O)/C(=C/C=C/c2ccco2)SC1=S,-1.5,67.6*,.,.,1.01,0.324,68.7*
C=C(C(=O)Oc1c(C(C)(C)C)cccc1C(C)(C)C)c1ccccc1,4.9,3.1,.,.,0.951,0.969,.
Oc1cc(O)c2c(c1)O[C@H](c1ccc(O)c(O)c1)[C@H](O)C2,18.9,81.7*,.,.,0.811,0.183,61.9*
O=C(COC(=O)c1cccc(Br)c1)NCc1ccco1,9.3,5.7,.,.,0.907,0.943,.
CCOc1ccc2nc(N3C(=O)/C(=C/c4ccc(Cl)cc4)NC3=S)sc2c1,.,.,-9.3,1.1,.,.,.
S=C(NCc1ccc(Cl)cc1Cl)NC1CCCCC1,-31.8,-440.5,3.3,1,1.32,5.41*,-93.0
CCOc1cc(/C=N/Nc2nc(-c3cccs3)c(NC(C)=O)s2)ccc1O,14.0,41.4*,.,.,0.86,0.586,43.9*

# Screening results from PubChem.
